The text below walks through data of ChEMBL document CHEMBL3580617, “Discovery of Benzimidazole CYP11B2 Inhibitors with in Vivo Activity in Rhesus Monkeys” (ACS Med Chem Lett, 2015).

Data set [1] is described as follows: Fraction unbound in rhesus monkey plasma at […] incubated for 4 hrs by equilibrium dialysis and LC/MS method. Format: ADME, cell-free, Macaca mulatta.
Data set [2] is described as follows: Plasma clearance in Sprague-Dawley rat at 2 mg/kg, po or 1 mg/kg, iv by LC-MS/MS method. Format: ADME, organism-based. The essentials:
(§1)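 In the rat pharmacokinetic study, AUC was normalized for dose (μM·h·kg/mg), plasma clearance was expressed in mL/min/kg, and oral bioavailability was calculated.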

Another data set relates to Rattus norvegicus. Nature of the data set: Dose normalized AUC in Sprague-Dawley rat at 2 mg/kg, po or 1 mg/kg, iv by LC-MS/MS method. Format: ADME, organism-based. Particulars: in vivo; call rule not given here. Put shortly: as §1
A further data set deals with Cytochrome P450 2C9 (Homo sapiens, UniProt P11712). Nature of the data set: Inhibition of CYP2C9 (unknown origin). The format is ADME.
Cytochrome P450 2C9, sequence (P11712 whole entry): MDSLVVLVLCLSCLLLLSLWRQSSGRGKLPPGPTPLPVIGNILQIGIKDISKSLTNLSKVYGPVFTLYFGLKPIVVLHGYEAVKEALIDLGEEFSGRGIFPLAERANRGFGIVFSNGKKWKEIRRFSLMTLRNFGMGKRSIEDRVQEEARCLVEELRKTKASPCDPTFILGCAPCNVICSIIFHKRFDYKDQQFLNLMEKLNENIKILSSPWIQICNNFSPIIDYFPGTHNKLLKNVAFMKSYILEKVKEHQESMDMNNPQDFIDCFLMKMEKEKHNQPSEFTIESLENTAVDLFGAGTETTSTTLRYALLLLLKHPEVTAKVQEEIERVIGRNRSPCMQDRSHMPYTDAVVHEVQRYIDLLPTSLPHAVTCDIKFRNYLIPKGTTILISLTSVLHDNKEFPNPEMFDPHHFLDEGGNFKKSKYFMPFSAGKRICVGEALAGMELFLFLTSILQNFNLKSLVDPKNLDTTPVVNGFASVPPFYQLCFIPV
The target of the next data set is Cytochrome P450 3A4 (Homo sapiens, UniProt P08684). Description: Inhibition of CYP3A4 (unknown origin). Format: ADME.
Cytochrome P450 3A4, sequence (P08684 whole entry): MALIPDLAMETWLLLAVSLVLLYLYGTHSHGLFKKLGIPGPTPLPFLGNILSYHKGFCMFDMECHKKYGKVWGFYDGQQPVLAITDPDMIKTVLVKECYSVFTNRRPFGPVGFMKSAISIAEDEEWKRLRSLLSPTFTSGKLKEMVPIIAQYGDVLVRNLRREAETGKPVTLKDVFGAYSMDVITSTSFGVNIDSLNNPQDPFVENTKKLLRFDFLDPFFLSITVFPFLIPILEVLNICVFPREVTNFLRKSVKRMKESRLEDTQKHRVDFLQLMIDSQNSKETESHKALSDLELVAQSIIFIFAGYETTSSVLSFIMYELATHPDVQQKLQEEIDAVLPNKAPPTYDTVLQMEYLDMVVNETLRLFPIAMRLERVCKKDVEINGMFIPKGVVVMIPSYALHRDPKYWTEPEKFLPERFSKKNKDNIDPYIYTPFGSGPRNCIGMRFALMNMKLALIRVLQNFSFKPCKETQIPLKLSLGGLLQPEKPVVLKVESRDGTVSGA
A further data set has as its target T1, Steroid 21-hydroxylase (Homo sapiens, UniProt P08686).
T1 sequence (P08686 whole entry): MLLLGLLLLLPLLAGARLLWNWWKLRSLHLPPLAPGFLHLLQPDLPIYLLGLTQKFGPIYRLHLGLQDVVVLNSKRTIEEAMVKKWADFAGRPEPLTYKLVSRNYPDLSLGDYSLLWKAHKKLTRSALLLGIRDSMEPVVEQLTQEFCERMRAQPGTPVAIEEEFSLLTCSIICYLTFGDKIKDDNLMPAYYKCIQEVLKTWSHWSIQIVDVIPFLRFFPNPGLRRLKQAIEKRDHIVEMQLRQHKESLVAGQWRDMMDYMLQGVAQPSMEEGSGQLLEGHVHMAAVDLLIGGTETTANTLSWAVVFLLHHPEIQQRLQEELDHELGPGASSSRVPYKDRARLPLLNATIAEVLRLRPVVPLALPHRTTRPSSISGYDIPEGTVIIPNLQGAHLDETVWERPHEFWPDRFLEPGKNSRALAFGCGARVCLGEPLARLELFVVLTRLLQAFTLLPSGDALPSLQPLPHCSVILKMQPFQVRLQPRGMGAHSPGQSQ
Description: Inhibition of human CYP21 expressed in COS7 cells incubated for 1 hr before […] substrate addition by HTRF-based assay. Format: cell-based, COS-7. Background: In TR-FRET formats the signal depends on donor and acceptor labels being close together.

A short description of data set [3]: Intrinsic clearance in rat liver microsomes at […] incubated for 10 mins before NADPH addition by LC/MS method. The note with it: read-out: CLH. Format: ADME.
The nature of data set [4]: Intrinsic clearance in rhesus monkey liver microsomes at […] incubated for 10 mins before NADPH addition by LC/MS method. Format: ADME, Macaca mulatta. The note with it: read-out: CLH.
A further data set concerns Rhesus monkey. Description: Dose normalized AUC in rhesus monkey at 1 mg/kg, po or 0.5 mg/kg, iv by LC-MS/MS method. Format: ADME, organism-based, Macaca mulatta. Particulars: in vivo.
The next data set has as its target T2, Aromatase (Homo sapiens, UniProt P11511).
T2 sequence (P11511 whole entry): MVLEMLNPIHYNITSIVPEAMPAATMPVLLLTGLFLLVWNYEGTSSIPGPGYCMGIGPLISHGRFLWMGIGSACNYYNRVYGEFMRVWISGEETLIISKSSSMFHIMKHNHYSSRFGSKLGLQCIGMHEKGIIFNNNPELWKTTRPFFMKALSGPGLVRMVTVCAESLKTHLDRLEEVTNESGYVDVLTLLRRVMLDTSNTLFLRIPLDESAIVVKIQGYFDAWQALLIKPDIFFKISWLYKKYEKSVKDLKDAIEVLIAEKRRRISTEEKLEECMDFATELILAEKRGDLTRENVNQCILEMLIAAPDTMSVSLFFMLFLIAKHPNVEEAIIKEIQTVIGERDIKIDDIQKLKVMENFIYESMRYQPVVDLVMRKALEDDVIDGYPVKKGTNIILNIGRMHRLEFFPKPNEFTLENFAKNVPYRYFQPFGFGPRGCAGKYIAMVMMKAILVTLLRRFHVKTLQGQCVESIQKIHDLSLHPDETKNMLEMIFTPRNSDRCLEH
Nature of the data set: Inhibition of CYP19 (unknown origin) using MFC substrate incubated for 30 mins.

Data set [5] deals with T3, Steroid 17-alpha-hydroxylase/17,20 lyase (Homo sapiens, UniProt P05093).
T3 sequence (P05093 whole entry): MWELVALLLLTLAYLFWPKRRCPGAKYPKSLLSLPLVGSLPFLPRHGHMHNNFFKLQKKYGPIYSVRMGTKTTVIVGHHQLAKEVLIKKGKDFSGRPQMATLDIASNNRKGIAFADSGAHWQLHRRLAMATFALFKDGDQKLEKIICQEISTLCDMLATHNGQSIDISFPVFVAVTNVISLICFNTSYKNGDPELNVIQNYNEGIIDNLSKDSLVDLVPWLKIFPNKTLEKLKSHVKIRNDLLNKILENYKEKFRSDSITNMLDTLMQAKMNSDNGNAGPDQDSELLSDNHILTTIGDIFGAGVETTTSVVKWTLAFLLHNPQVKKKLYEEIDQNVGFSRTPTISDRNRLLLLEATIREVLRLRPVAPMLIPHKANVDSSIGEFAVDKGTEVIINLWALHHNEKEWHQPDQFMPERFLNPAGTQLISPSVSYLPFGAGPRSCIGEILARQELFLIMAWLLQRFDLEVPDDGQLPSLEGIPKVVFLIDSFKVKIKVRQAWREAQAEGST
Description: Inhibition of human CYP17 expressed in COS7 cells incubated for 1 hr before 17-hydroxypregnenolone substrate addition by EIA method. The format is cell-based, COS-7.

For data set [6], the target named is T4, Cytochrome P450 11B2, mitochondrial (Rattus norvegicus, UniProt P30099).
T4 sequence (P30099 whole entry): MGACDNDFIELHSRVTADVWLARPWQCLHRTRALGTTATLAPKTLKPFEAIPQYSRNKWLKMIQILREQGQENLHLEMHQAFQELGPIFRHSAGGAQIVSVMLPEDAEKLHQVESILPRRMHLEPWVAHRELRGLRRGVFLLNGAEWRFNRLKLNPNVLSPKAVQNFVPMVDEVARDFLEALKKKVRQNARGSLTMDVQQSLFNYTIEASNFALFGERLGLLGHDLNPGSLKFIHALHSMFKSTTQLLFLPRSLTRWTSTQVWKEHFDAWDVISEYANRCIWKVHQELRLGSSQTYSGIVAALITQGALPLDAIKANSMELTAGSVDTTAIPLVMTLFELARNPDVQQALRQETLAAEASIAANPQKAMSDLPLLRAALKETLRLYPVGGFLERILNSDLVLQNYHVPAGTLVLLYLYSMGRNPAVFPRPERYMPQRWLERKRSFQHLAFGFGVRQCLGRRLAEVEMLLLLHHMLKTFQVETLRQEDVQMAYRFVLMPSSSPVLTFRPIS
Nature of the data set: Inhibition of rat CYP11B2 expressed in V79 cells incubated for 1 hr before 11-deoxycorticosterone substrate addition by HTRF-based assay. The note with it: v79, 1 h. The format is cell-based.

The nature of data set [7]: Fraction unbound in rat plasma at […] incubated for 4 hrs by equilibrium dialysis and LC/MS method. Format: ADME, cell-free. (In general: In equilibrium dialysis free small molecules cross a membrane that holds back macromolecules.)
Data set [8] can be described thus: Oral bioavailability in rhesus monkey at 1 mg/kg by LC-MS/MS method. The format is ADME, organism-based, Macaca mulatta. Particulars: in vivo.
Data set [9] is described as follows: Oral bioavailability in Sprague-Dawley rat at 2 mg/kg by LC-MS/MS method. Format: ADME, organism-based. Particulars: in vivo. Put shortly:
as §1

The nature of data set [10]: Plasma clearance in rhesus monkey at 1 mg/kg, po or 0.5 mg/kg, iv by LC-MS/MS method. Format: ADME, organism-based, Macaca mulatta.

One may read the fraction unbound as free concentration divided by total concentration. In general, IC50 refers to the midpoint of a concentration-inhibition curve. By bioavailability is commonly meant dose-corrected exposure relative to a reference, in per cent.

Regarding `CC(C)(O)c1cncc(-c2nc3ccc(F)cc3n2C2CC2)c1` [MSD-CYP11B2], the fraction unbound at 4 h was 0.07 in [1] and 0.13 in data set [7]. Moreover, the clearance in data set [2] is 10 mL/min/kg; in data set [10], 5 mL/min/kg. Moreover, the AUC/dose amounted to 4.32 µM·kg·h/mg with Rattus norvegicus and 1.53 µM·kg·h/mg with Rhesus monkey. The “inhibition (INH)” value (against Cytochrome P450 2C9; in data set [6]) was “Not Active” each time. For the same compound, the IC50 against Cytochrome P450 3A4 is more than 50 µM; against Steroid 21-hydroxylase it was more than 10 µM; on Aromatase it was 1.02 µM; in data set [5], more than 10 µM. The figures for the CLint scaled in [3] and in data set [4] were less than 20 mL/min/kg and 22 mL/min/kg, respectively. For the same compound, the bioavailability in data set [8] is 15%; in [9] it was 76%.

With `Fc1cncc(-c2nc3cc(F)c(F)cc3n2C2CC2)c1`, the unbound share (fraction unbound) at 4 h in data set [1] turned out to be 0.23; in data set [7], 0.14. For the same compound, the clearance in data set [2] was 37 mL/min/kg; in data set [10], 10 mL/min/kg. Moreover, the figures for the AUC/dose in the data set with Rattus norvegicus and in the data set on Rhesus monkey were 2.1 µM·kg·h/mg and 3.07 µM·kg·h/mg, respectively. Also, the “inhibition (INH)” value (against Cytochrome P450 2C9; in [6]) was “Not Active” throughout. Besides, the IC50 at Cytochrome P450 3A4 is more than 50 µM; at Steroid 21-hydroxylase it was more than 10 µM; on Aromatase, 4.51 µM; in data set [5], more than 10 µM. In addition, the CLint scaled in [3] and in data set [4] was less than 20 mL/min/kg throughout. Besides, the values for the bioavailability in data set [8] and in data set [9] were 53% and 86%, respectively.
